Test results published in ChEMBL document CHEMBL1122841, “Structure-activity relationships among benextramine-related tetraamine disulfides at peripheral alpha-adrenoreceptors” (J Med Chem, 1985).

Columns and labels:
[1] = target: Adrenergic receptor alpha (Rattus norvegicus) (UniProt P15823+P23944+P43140+P22086+P19328+P22909); experiment: Antagonistic blocking activity at alpha adrenergic receptor by NE induced contractions of the epididymal portion of isolated rat vas deferens at the dose of 20 uM; assay type: functional, tissue-based; parameters: scale not given: the % may be the effect or the level left
In short: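 Epididymal portion of isolated rat vas deferens under 1.0 g tension in PSS (mM: NaCl 118, KCl 4.7, CaCl2 2.52, MgCl2 3.57, KH2PO4 1.54, NaHCO3 12.5, glucose 11.1). Antagonist at 20 µM for 30 min, then 30-min wash. Value is the percent decrease of maximum contraction to 100 µM NE versus control, mean ± SEM; n = 3–7.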

[2] = target: Adrenergic receptor alpha; experiment: Inhibitory activity against alpha adrenergic receptor in rat
Rattus norvegicus = species: Rattus norvegicus; experiment: Antimuscarinic activity against carbachol induced response in rat jejunum; assay type: functional
In short: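 Rat jejunum under 1.0 g tension in the same PSS, stabilised with submaximal agonist doses. Cumulative carbachol curves used about 3-fold steps and force-transducer recording. After about 15 min rest, antagonist (10–100 µM) was incubated 30 min and the curve repeated. Dose ratios were taken before and after a 30-min wash; mean ± SEM of 5–6 observations.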

[3] = target: Adrenergic receptor alpha; experiment: Inhibitory activity against alpha adrenergic receptor; assay type: protein assay

Compound	Activity [1] [%]	other results
Fc1ccc(CNCCCCCCNCCSSCCNCCCCCCNCc2ccc(F)cc2)cc1	100	–
COc1c(C)cccc1CNCCCCCCNCCSSCCNCCCCCCNCc1cccc(C)c1OC	59	–
O=[N+]([O-])c1cc(O)c(O)cc1CNCCCCCCNCCSSCCNCCCCCCNCc1cc(O)c(O)cc1[N+](=O)[O-]	99	–
c1cc(CNCCCCCCNCCSSCCNCCCCCCNCc2ccsc2)cs1	17	–
CS(=O)(=O)c1ccccc1CNCCCCCCNCCSSCCNCCCCCCNCc1ccccc1S(C)(=O)=O	35	–
c1ccc2c(CNCCCCCCNCCSSCCNCCCCCCNCc3cccc4ccccc34)cccc2c1	22	–
Clc1cc(Cl)cc(CNCCCCCCNCCSSCCNCCCCCCNCc2cc(Cl)cc(Cl)c2)c1	44	–
O=[N+]([O-])c1cccc(CNCCCCCCNCCSSCCNCCCCCCNCc2cccc([N+](=O)[O-])c2)c1	49	–
COc1cccc([N+](=O)[O-])c1CNCCCCCCNCCSSCCNCCCCCCNCc1c(OC)cccc1[N+](=O)[O-]	42	–
Clc1ccc(CNCCCCCCNCCSSCCNCCCCCCNCc2ccc(Cl)c(Cl)c2)cc1Cl	39	–
Clc1ccc(CNCCCCCCNCCSSCCNCCCCCCNCc2ccc(Cl)cc2Cl)c(Cl)c1	54	–
Brc1ccc(CNCCCCCCNCCSSCCNCCCCCCNCc2ccc(Br)cc2)cc1	34	–
COc1ccc(CNCCCCCCNCCSSCCNCCCCCCNCc2ccc(OC)c(OC)c2[N+](=O)[O-])c([N+](=O)[O-])c1OC	27	–
Clc1ccc(CNCCCCCCNCCSSCCNCCCCCCNCc2ccc(Cl)cc2)cc1	50	–
COc1cc(CNCCCCCCNCCSSCCNCCCCCCNCc2cc(OC)c(OC)cc2[N+](=O)[O-])c([N+](=O)[O-])cc1OC	47	–
c1ccc2cc(CNCCCCCCNCCSSCCNCCCCCCNCc3ccc4ccccc4c3)ccc2c1	27	–
Cc1ccc(CNCCCCCCNCCSSCCNCCCCCCNCc2ccc(C)o2)o1	100	–
O=[N+]([O-])c1ccc(CNCCCCCCNCCSSCCNCCCCCCNCc2ccc([N+](=O)[O-])cc2)cc1	41	–
O=[N+]([O-])c1c(CNCCCCCCNCCSSCCNCCCCCCNCc2ccc(O)c(O)c2[N+](=O)[O-])ccc(O)c1O	17	–

Further lines, with some results ahead:

Activity [1] [%]	Compound	other results
73	Fc1cccc(CNCCCCCCNCCSSCCNCCCCCCNCc2cccc(F)c2)c1	–
100	Cn1cccc1CNCCCCCCNCCSSCCNCCCCCCNCc1cccn1C	–
11	c1cc(CNCCCCCCNCCSSCCNCCCCCCNCc2ccncc2)ccn1	–
58	Brc1ccccc1CNCCCCCCNCCSSCCNCCCCCCNCc1ccccc1Br	–
100	c1coc(CNCCCCCCNCCSSCCNCCCCCCNCc2ccco2)c1	–
78	c1ccc(CNCCCCCCNCCSSCCNCCCCCCNCc2ccccn2)nc1	–
36	c1ccc2ncc(CNCCCCCCNCCSSCCNCCCCCCNCc3cnc4ccccc4c3)cc2c1	–
55	Fc1ccccc1CNCCCCCCNCCSSCCNCCCCCCNCc1ccccc1F	–
66	CSc1ccccc1CNCCCCCCNCCSSCCNCCCCCCNCc1ccccc1SC	–
51	O=[N+]([O-])c1ccccc1CNCCCCCCNCCSSCCNCCCCCCNCc1ccccc1[N+](=O)[O-]	–
100	COc1ccccc1CNCCCCCCNCCSSCCNCCCCCCNCc1ccccc1OC [BENEXTRAMINE]	IC50 [2]: 4.02 µM; Kb (Rattus norvegicus): 2.01 µM
80	c1csc(CNCCCCCCNCCSSCCNCCCCCCNCc2cccs2)c1	–
100	c1c[nH]c(CNCCCCCCNCCSSCCNCCCCCCNCc2ccc[nH]2)c1	IC50 [3]: 0.9 µM; Kb (Rattus norvegicus): 5.25 µM
46	Clc1cccc(CNCCCCCCNCCSSCCNCCCCCCNCc2cccc(Cl)c2)c1	–
58	Brc1cccc(CNCCCCCCNCCSSCCNCCCCCCNCc2cccc(Br)c2)c1	–
13	c1cncc(CNCCCCCCNCCSSCCNCCCCCCNCc2cccnc2)c1	–
32	c1ccc2c(CNCCCCCCNCCSSCCNCCCCCCNCc3ccnc4ccccc34)ccnc2c1	–
